Among the data in ChEMBL document CHEMBL1132226, “1,2,5-Oxadiazole N-oxide derivatives and related compounds as potential antitrypanosomal drugs: structure-activity relationships” (1999) are inhibition values, retold here.

For orientation: inhibition means the share of the control response that was lost under treatment. Read a high inhibition as strong suppression.

Test [1] deals with Trypanosoma cruzi. In words: In vitro antitrypanosomal activity against Trypanosoma cruzi epimastigotes at dose 25 uM. The test is classed as functional. In outline: (§1)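 T. cruzi Tulahuen 2 epimastigotes were grown at 28 °C in axenic BHI-tryptose medium with 10% fetal calf serum. Inocula came from a 10-day stationary culture, starting at 1 × 10⁶ cells/mL. Compound was added from a DMSO stock before inoculation, with final DMSO ≤0.4%; controls had 0.4% DMSO and no drug. Growth was read as A600 daily. Percent inhibition = {1 − [(Ap − A0p)/(Ac − A0c)]} × 100, using day-5 versus day-0 absorbances. Values are the mean of three experiments.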

Test [2] relates to Trypanosoma cruzi. In words: (§2) The compound was tested in vitro for antitrypanosomal activity against Trypanosoma cruzi epimastigotes at a dose of 25 uM. Type of test: functional. An outline of the steps: as §1
The test system of test [3] is Trypanosoma cruzi. The test is described as §2.

On to `CN(C)CCCNC(=O)c1ccc2no[n+]([O-])c2c1`, for which, in test [1], the inhibition at 25 µM was found to be 15%.
In turn, `CCCCNC(=O)c1ccc2nonc2c1` displayed an inhibition at 25 µM in test [2] of 0%.
`O=C(NCCCN1CCOCC1)c1ccc2no[n+]([O-])c2c1` came in with an inhibition at 25 µM in test [1] of 19%.
In turn, `CCN(CC)CCCNC(=O)N/N=C/c1ccc2no[n+]([O-])c2c1` came in with an inhibition at 25 µM in test [1] of 8%.
The compound `CCCCNC(=O)N/N=C/c1ccc2c(c1)[n+]([O-])c(C#N)c(N)[n+]2[O-]` gave an inhibition at 25 µM in test [1] of 17%.
As to `CCCCNC(=O)N/N=C/c1ccc2c(c1)[n+]([O-])cc[n+]2[O-]`, in test [1], the inhibition at 25 µM worked out at 23%.
`CCCCNC(=O)N/N=C/c1no[n+]([O-])c1C` gave an inhibition at 25 µM in test [1] of 0%.
Still for that read-out and setting: for `[O-][n+]1onc(-c2ccccc2)c1CNCCCN1CCOCC1` the value was 38%; for `CCCCCCNC(=O)N/N=C/c1c(-c2ccccc2)no[n+]1[O-]`, 53%; for `Cc1c(CNCCCN2CCOCC2)no[n+]1[O-]`, 0%.
Compound `O=C(NCCCN1CCCCC1)c1ccc2no[n+]([O-])c2c1` yielded an inhibition at 25 µM in test [1] of 45%.
For the compound `CCCCCCNC(=O)N/N=C/c1ccc2no[n+]([O-])c2c1`, in test [1], the inhibition at 25 µM was 55%.
Take `CCCCNC(=O)N/N=C/c1ccc2no[n+]([O-])c2c1`: in test [1], the inhibition at 25 µM came to 45%.
Regarding `CCCCNC(=O)N/N=C/c1c(C)[n+]([O-])c2ccccc2[n+]1[O-]`, at 25 µM the inhibition in test [1] was 6%.
For the compound `CCCCCCNC(=O)c1ccc2no[n+]([O-])c2c1`, the inhibition at 25 µM in test [1] stood at 79%.
On the same count and under the same terms, for `CCCCNC(=O)N/N=C/c1c(-c2ccccc2)no[n+]1[O-]` the value was 17%; for `CCN(CC)CCCNCc1c(-c2ccccc2)no[n+]1[O-]`, 22%.
`CCCCNC(=O)c1ccc2no[n+]([O-])c2c1` came in with an inhibition at 25 µM in test [1] of 90%.
Regarding `Cc1c(CNCCCN2CCCCC2)no[n+]1[O-]`, in test [1], 25 µM produced 0% inhibition.
On to `CCCCNCc1ccc2no[n+]([O-])c2c1`, for which at 25 µM the inhibition in test [1] was 21%.
In turn, `CCCCNC(=O)N/N=C/c1ccc2nonc2c1` yielded an inhibition at 25 µM in test [1] of 0%.
With `CCCCNC(=O)NNCc1ccc2no[n+]([O-])c2c1`, testing at 25 µM in test [1] gave an inhibition of 55%.
In turn, `CCCCCCNC(=O)c1ccc2nonc2c1` returned an inhibition at 25 µM in test [2] of 10%.
In the case of `CCN(CC)CCCNC(=O)c1ccc2no[n+]([O-])c2c1`, the inhibition at 25 µM in test [1] turned out to be 17%.
In test [1], `CCCCNC(=O)N/N=C/c1ccc2c(c1)[n+]([O-])c(C)c(C)[n+]2[O-]` showed an inhibition at 25 µM of 0%.
In test [1], `CCCCCCNC(=O)N/N=C/c1no[n+]([O-])c1C` displayed an inhibition at 25 µM of 3%.
Turning to `CN(C)CCCNC(=O)N/N=C/c1ccc2no[n+]([O-])c2c1`, in test [1], the inhibition at 25 µM is 11%.
As to `CC1CS(=O)(=O)CCN1/N=C/c1ccc([N+](=O)[O-])o1` (stereo not drawn) [NIFURTIMOX], in test [3], testing at 25 µM gave an inhibition of 100%.
